In ChEMBL document CHEMBL2203124, “Discovery and characterization of a novel 7-aminopyrazolo[1,5-a]pyrimidine analog as a potent hepatitis C virus inhibitor” (Bioorg Med Chem Lett, 2012):
≈ marks a conversion by molar mass, not a printed value. Calls of active or inactive are those of the source. No cut-off for these calls is given here.

Columns and labels:
[1] = Half life in human liver microsomes; type: ADME, Microsome
[2] = Half life in rat liver microsomes; type: ADME, Microsome
[3] = Selectivity index, ratio of CC50 for human HuH7 cells to EC50 for 1 MOI of HCV genotype 2 infected in human HuH7 cells; design: species or system Huh-7
Outline: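 The SI is CC50 divided by EC50. Both values come from 10-point dose-response curves (duplicates, quadruplicate measurements) in Huh-7 cells. CC50 is from cell growth inhibition.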

[4] = test system: Hepatitis C virus; assay: Antiviral activity against 1 MOI of HCV genotype 2 infected in human HuH7 cells assessed as inhibition of viral RNA replication after 72 hrs by confocal microscopy; type: functional, organism-based, Hepacivirus hominis; details: genotype 2, Huh-7, 72 h
Outline: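 Reporter virus is cell-culture-adapted full-length JFH-1 with GFP inserted in NS5A domain III; GFP fluorescence tracks viral RNA replication. Serially diluted compound added to naïve Huh-7 cells, then infected with HCVcc at MOI 1. Live cells imaged by automated confocal microscopy at 72 h post-infection. EC50 from 10-point dose-response curves, run in duplicate with quadruplicate measurements.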

[5] = test system: Hepatitis C virus; assay: Antiviral activity against HCV genotype 1 expressing envelope protein at 1 uM; type: functional, organism-based; details: Hepacivirus hominis
[6] = Solubility of the compound at pH 7.4; type: physicochemical; details: buffer
[7] = test system: Hepatitis C virus; assay: Antiviral activity against HCV genotype 2 by replicon assay; type: functional, organism-based, Hepacivirus hominis
[8] = Cytotoxicity against human HuH7 cells assessed as growth inhibition; type: cell-based, Huh-7
Outline: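 Compound toxicity is measured as inhibition of Huh-7 cell growth, run in parallel with the HCVcc infection assay. CC50 comes from 10-point dose-response curves, done in duplicate with quadruplicate measurements.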

half-life [1] [h]	half-life [2] [h]	EC50 [4] [µM]	solubility [6] [µM]	EC50 [7]	Compound	Ratio CC50/EC50 [3]	Activity [5]	CC50 [8] [µM]
> 1	> 1	0.28	73 (≈ 27.6 µg/mL)	Not Active	Cc1ccc(-c2c(C)nn3c(NC4CCN(C(C)C)CC4)cc(C)nc23)cc1	31	inactive	8.8
–	–	5.3	–	–	Cc1ccc(-c2c(C)nn3c(NCCc4ccccc4)cc(C)nc23)cc1	1	–	5.2
–	–	12	–	–	Cc1cc(NC2CCN(C(C)C)CC2)n2nccc2n1	1	–	12
–	–	2.8	–	–	Cc1ccc(-c2c(C)nn3c(NCc4cccnc4)c4c(nc23)CCCC4)cc1	3.1	–	8.7
–	–	2.3	–	–	COCCCNc1cc(C)nc2c(-c3ccc(C)cc3)c(C)nn12	8.3	–	19
> 1	0.373	0.54	76 (≈ 25.6 µg/mL)	–	Cc1ccc(-c2c(C)nn3c(NCCCN(C)C)cc(C)nc23)cc1	41	inactive	22
–	–	1	–	–	Cc1ccc(-c2c(C)nn3c(NC4CCN(C)CC4)cc(C)nc23)cc1	18	–	18
–	–	7.2	–	–	Cc1ccc(-c2c(C)nn3c(NCCN(C)C)cc(C(F)(F)F)nc23)cc1	2.1	–	15
